≈ marks a conversion by molar mass, not a printed value. Calls of active or inactive are those of the source. No cut-off for these calls is given here.
Assays:
Saccharomyces cerevisiae = experiment: Antimicrobial activity against Saccharomyces cerevisiae RSKK 251 after 18 to 24 hrs by double microdilution method; type: functional
[1] = tested on: Yersinia pseudotuberculosis; experiment: Antimicrobial activity against Yersinia pseudotuberculosis ATCC 911 after 18 to 24 hrs by double microdilution method; type: functional
Summary of the method: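 Double broth microdilution MIC (µg/mL). Mueller-Hinton broth pH 7.3; plates incubated 18–24 h at 35 °C. Compounds dissolved in […] as 20.000 µg/mL stock. Ampicillin as reference antibacterial; DMSO diluted 1:10 as solvent control.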

Enterococcus faecalis = experiment: Antimicrobial activity against Enterococcus faecalis ATCC 29212 after 18 to 24 hrs by double microdilution method; type: functional
Summary of the method: (§1)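 Twofold broth microdilution in Mueller-Hinton broth, pH 7.3. Compounds come from 20.000 µg/mL stocks in hexane. […] Ampicillin serves as reference drug and DMSO diluted 1:10 as solvent control.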

[2] = tested on: Mycolicibacterium smegmatis; experiment: Antimicrobial activity against Mycobacterium smegmatis ATCC 607 after 48 to 72 hrs by double microdilution method; type: functional
Pseudomonas aeruginosa = experiment: Antimicrobial activity against Pseudomonas aeruginosa ATCC 43288 after 18 to 24 hrs by double microdilution method; type: functional; summary of the method: as §1
Candida albicans = experiment: Antimicrobial activity against Candida albicans ATCC 60193 after 18 to 24 hrs by double microdilution method; type: functional
Staphylococcus aureus = experiment: Antimicrobial activity against Staphylococcus aureus ATCC 25923 after 18 to 24 hrs by double microdilution method; type: functional; summary of the method: as §1
Bacillus cereus = experiment: Antimicrobial activity against Bacillus cereus 702 Roma after 18 to 24 hrs by double microdilution method; type: functional; summary of the method: as §1
Urease = Urease (Canavalia ensiformis, UniProt P07374); experiment: Inhibition of Jack bean urease using urea as substrate assessed as production of ammonia after 15 mins
Summary of the method: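 Jack bean urease in buffer (100 mM urea, 0.01 M K2HPO4, 1 mM EDTA, 0.01 M LiCl, pH 8.2) incubated with compound 15 min at room temperature. Ammonia read by indophenol method (phenol/nitroprusside plus NaOH/NaOCl), absorbance 625 nm after 20 min. % inhibition = 100 − (OD test/OD control)×100. IC50 from serial concentrations (250 to 0.114 µg/mL), triplicate; thiourea standard.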

[3] = molecular target: Urease (Canavalia ensiformis) (UniProt P07374); experiment: Inhibition of Jack bean urease using urea as substrate assessed as production of ammonia at 100 ug/ml after 15 mins
Summary of the method: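 Jack bean urease with buffer (100 mM urea, 0.01 M K2HPO4, 1 mM EDTA, 0.01 M LiCl, pH 8.2) and compound, 15 min at room temperature. Ammonia read by indophenol method (phenol/nitroprusside plus NaOH/NaOCl), A625 after 20 min. % inhibition = 100 − (OD test/OD control)×100. Thiourea as standard; triplicates.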

Urease, sequence (P07374 whole entry): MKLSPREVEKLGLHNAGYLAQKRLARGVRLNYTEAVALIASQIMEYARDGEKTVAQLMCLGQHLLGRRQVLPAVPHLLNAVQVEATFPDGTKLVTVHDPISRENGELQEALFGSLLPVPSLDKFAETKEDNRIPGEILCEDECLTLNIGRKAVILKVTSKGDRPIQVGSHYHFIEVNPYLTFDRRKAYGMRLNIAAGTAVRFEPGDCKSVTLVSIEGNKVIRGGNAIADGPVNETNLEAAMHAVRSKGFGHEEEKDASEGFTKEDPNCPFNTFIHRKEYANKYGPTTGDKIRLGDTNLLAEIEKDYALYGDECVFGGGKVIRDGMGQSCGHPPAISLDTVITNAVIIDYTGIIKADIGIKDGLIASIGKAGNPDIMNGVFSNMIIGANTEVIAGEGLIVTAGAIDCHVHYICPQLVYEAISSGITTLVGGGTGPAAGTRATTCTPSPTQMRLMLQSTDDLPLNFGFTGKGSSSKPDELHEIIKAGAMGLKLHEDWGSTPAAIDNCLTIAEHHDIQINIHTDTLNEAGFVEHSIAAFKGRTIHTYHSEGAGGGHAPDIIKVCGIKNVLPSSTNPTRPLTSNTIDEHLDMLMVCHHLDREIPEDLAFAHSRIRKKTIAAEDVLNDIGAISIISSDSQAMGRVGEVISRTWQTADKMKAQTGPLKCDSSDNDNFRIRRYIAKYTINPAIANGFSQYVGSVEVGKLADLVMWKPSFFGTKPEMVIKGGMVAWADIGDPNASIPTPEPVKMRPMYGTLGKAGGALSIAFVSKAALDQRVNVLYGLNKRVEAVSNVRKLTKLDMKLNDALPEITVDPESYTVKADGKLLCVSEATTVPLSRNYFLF
Urease (Canavalia ensiformis), sequence (P07374 whole entry, looked up): as the sequence (P07374 whole entry) above

Row | Compound | MIC (Saccharomyces cerevisiae) | MIC [1] | MIC (Enterococcus faecalis) | MIC [2] | MIC (Pseudomonas aeruginosa) | MIC (Candida albicans) | MIC (Staphylococcus aureus) | MIC (Bacillus cereus) | IC50 (Urease) | inhibition [3]
1 | COc1ccccc1N1CCN(CC(=O)N/N=C\c2ccccc2O)CC1 | 62.5 µg/mL (≈ 170 µM) | 31.3 µg/mL (≈ 85 µM) | 15.6 µg/mL (≈ 42.3 µM) | 31.3 µg/mL (≈ 85 µM) | 62.5 µg/mL (≈ 170 µM) | 250 µg/mL (≈ 679 µM) | 31.3 µg/mL (≈ 85 µM) | 31.3 µg/mL (≈ 85 µM) |  | 
2 | CCn1cc(C(=O)O)c(=O)c2cc(F)c(N3CCN(c4ccc(NC(=S)NCc5ccccc5)cc4F)CC3)cc21 | inactive | < 1.9 µg/mL | < 1.9 µg/mL | 0.97 µg/mL (≈ 1.68 µM) | 31.5 µg/mL (≈ 54.5 µM) | inactive | < 1.9 µg/mL | < 1.9 µg/mL |  | 
3 | CCn1cc(C(=O)O)c(=O)c2cc(F)c(N3CCN(c4ccc(N)cc4F)CC3)cc21 | inactive | < 1.9 µg/mL | < 1.9 µg/mL | 1.95 µg/mL (≈ 4.55 µM) | 7.81 µg/mL (≈ 18.2 µM) | inactive | < 1.9 µg/mL | < 1.9 µg/mL |  | 
4 | CCn1cc(C(=O)O)c(=O)c2cc(F)c(N3CCN(C(=O)CCl)CC3)cc21 | inactive | 1.7 µg/mL (≈ 4.29 µM) | 0.21 µg/mL (≈ 0.531 µM) | 0.42 µg/mL (≈ 1.06 µM) | 15.6 µg/mL (≈ 39.4 µM) | inactive | 0.21 µg/mL (≈ 0.531 µM) | 0.21 µg/mL (≈ 0.531 µM) |  | 
5 | CC1(C)S[C@@H]2[C@H](NC(=O)[C@H](N)c3ccccc3)C(=O)N2[C@H]1C(=O)O [AMPICILLIN] |  | 18 µg/mL (≈ 51.5 µM) | 10 µg/mL (≈ 28.6 µM) |  | > 128 µg/mL |  | 35 µg/mL (≈ 100 µM) | 15 µg/mL (≈ 42.9 µM) |  | 
6 | CCn1cc(C(=O)O)c(=O)c2cc(F)c(N3CCN(c4ccc([N+](=O)[O-])cc4F)CC3)cc21 | inactive | 31.5 µg/mL (≈ 68.7 µM) | inactive | inactive | inactive | inactive | inactive | inactive |  | 
7 | NC(N)=S [THIOUREA] |  |  |  |  |  |  |  |  | 678 µM | 
8 | CCn1cc(C(=O)O)c(=O)c2cc(F)c(N3CCN(c4ccc(NC(=S)NCCCN5CCOCC5)cc4F)CC3)cc21 | inactive | 62.5 µg/mL (≈ 102 µM) | 31.2 µg/mL (≈ 50.8 µM) | inactive | 500 µg/mL (≈ 813 µM) | inactive | 15.6 µg/mL (≈ 25.4 µM) | 125 µg/mL (≈ 203 µM) |  | 
9 | CN[C@@H]1[C@H](O[C@H]2[C@H](O[C@H]3[C@H](O)[C@@H](O)[C@H](N=C(N)N)[C@@H](O)[C@@H]3N=C(N)N)O[C@@H](C)[C@]2(O)C=O)O[C@@H](CO)[C@H](O)[C@H]1O [STREPTOMYCIN] |  |  |  | 4 µg/mL (≈ 6.88 µM) |  |  |  |  |  | 
10 | CCn1cc(C(=O)O)c(=O)c2cc(F)c(N3CCN(c4ccc(NC(=O)NCc5ccccc5)cc4F)CC3)cc21 | 250 µg/mL (≈ 445 µM) | inactive | 500 µg/mL (≈ 890 µM) | inactive | inactive | 500 µg/mL (≈ 890 µM) | 500 µg/mL (≈ 890 µM) | 500 µg/mL (≈ 890 µM) |  | 
11 | COc1ccc(/C=N\NC(=O)CN2CCN(c3ccccc3OC)CC2)cc1O | 31.3 µg/mL (≈ 78.6 µM) | 31.3 µg/mL (≈ 78.6 µM) | 15.6 µg/mL (≈ 39.2 µM) | 31.3 µg/mL (≈ 78.6 µM) | 31.3 µg/mL (≈ 78.6 µM) | 62.5 µg/mL (≈ 157 µM) | 31.3 µg/mL (≈ 78.6 µM) | 31.3 µg/mL (≈ 78.6 µM) |  | 
12 | CCn1cc(C(=O)O)c(=O)c2cc(F)c(N3CCN(C(=O)CSc4nnc(CN5CCN(c6ccccc6OC)CC5)n4-c4ccccc4)CC3)cc21 |  |  |  |  |  |  |  |  | 27.7 µM | 86.2%
13 | CCn1cc(C(=O)O)c(=O)c2cc(F)c(N3CCN(c4ccc(/N=c5\sc(-c6ccc(Cl)cc6)cn5Cc5ccccc5)cc4F)CC3)cc21 | 250 µg/mL (≈ 351 µM) | inactive | 250 µg/mL (≈ 351 µM) | inactive | inactive | 250 µg/mL (≈ 351 µM) | inactive | inactive |  | 
14 | CCn1cc(-c2ccc(Cl)cc2)s/c1=N\c1ccc(N2CCN(c3cc4c(cc3F)c(=O)c(C(=O)O)cn4CC)CC2)c(F)c1 | inactive | inactive | inactive | inactive | inactive | inactive | inactive | 1000 µg/mL (≈ 1540 µM) |  | 
15 | CCNC(=S)Nc1ccc(N2CCN(c3cc4c(cc3F)c(=O)c(C(=O)O)cn4CC)CC2)c(F)c1 | 250 µg/mL (≈ 485 µM) | inactive | inactive | inactive | inactive | 250 µg/mL (≈ 485 µM) | inactive | inactive |  | 
16 | OC(Cn1cncn1)(Cn1cncn1)c1ccc(F)cc1F [FLUCONAZOLE] | < 8 µg/mL |  |  |  |  | < 8 µg/mL |  |  |  | 
17 | CCn1cc(C(=O)O)c(=O)c2cc(F)c(N3CCN(c4ccc(/N=C5\SC(=O)CN5Cc5ccccc5)cc4F)CC3)cc21 | 250 µg/mL (≈ 405 µM) | 62.5 µg/mL (≈ 101 µM) | 125 µg/mL (≈ 202 µM) | 62.5 µg/mL (≈ 101 µM) | inactive | 250 µg/mL (≈ 405 µM) | 125 µg/mL (≈ 202 µM) | 125 µg/mL (≈ 202 µM) |  | 
18 | CCN1CC(=O)S/C1=N\c1ccc(N2CCN(c3cc4c(cc3F)c(=O)c(C(=O)O)cn4CC)CC2)c(F)c1 | 250 µg/mL (≈ 450 µM) | inactive | 250 µg/mL (≈ 450 µM) | inactive | inactive | 250 µg/mL (≈ 450 µM) | 250 µg/mL (≈ 450 µM) | 250 µg/mL (≈ 450 µM) |  | 

From ChEMBL document CHEMBL2417515, “Microwave assisted synthesis of some hybrid molecules derived from norfloxacin and investigation of their biological activities” (Eur J Med Chem, 2013)
